# Data reported in ChEMBL document CHEMBL3352568, “Synthesis and evaluation of in vitro antimycobacterial activity of novel 1H-benzo[d]imidazole derivatives and analogues” (Eur J Med Chem, 2015).
# Test system: Mycobacterium tuberculosis variant bovis
# Assay: Antimicrobial activity against Mycobacterium bovis by two-fold serial dilution method
# Type: functional
# Summary of the method: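 Classical test-tube successive two-fold dilution in Youmans' modification of Proskauer and Beck liquid medium with 10% bovine serum. Inocula from 14-day-old cultures. Compounds dissolved in ethylene glycol (stock 10 mg/mL), diluted in medium to 0.75–100 µg/mL. Incubated at 37 °C. MIC is the lowest concentration inhibiting growth relative to a compound-free control.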
row,Compound,MIC [µg/mL]
1,Clc1cc2nc(CCC3CCCCC3)[nH]c2cc1Cl,1.5
2,Cc1cc2nc(CCCc3ccccc3)[nH]c2cc1C,6.2
3,Cc1ccc2[nH]c(CCCc3ccccc3)nc2c1,25
4,O=[N+]([O-])c1ccc2[nH]c(CCC3CCCCC3)nc2c1,3.1
5,Brc1ccc2[nH]c(CCC3CCCCC3)nc2c1,0.75
6,Fc1ccc2[nH]c(CCC3CCCCC3)nc2c1,3.1
7,Clc1ccc2[nH]c(CCC3CCCCC3)nc2c1,0.75
8,Clc1cc2nc(CCCc3ccccc3)[nH]c2cc1Cl,3.1
9,Cc1ccc2[nH]c(-c3cc(-c4ccccc4)ccn3)nc2c1,25
10,Clc1cc2nc(CCCC3CCCCC3)[nH]c2cc1Cl,25
11,Cc1ccc2[nH]c(CCC3CCCCC3)nc2c1,12.5
12,Fc1ccc2[nH]c(CCCC3CCCCC3)nc2c1,6.2
13,Cc1cc2nc(CCC3CCCCC3)[nH]c2cc1C,0.75
